Shown are actives, neighbours in structure and some others; about 2.4% of the full set was active somewhere.
CSN inh = inhibitors of human CSN-mediated cullin deneddylation | inhibition, % at 12.5 µM | 360,000 compounds, 0.38% hits | Purified CSN, SCF-Nedd8-OG deneddylation, fluorescence polarization | Q92905 | AID 651999;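 active = pattern-corrected inhibition above about 35%, with an unprinted fluorescence ratio check between 0.5 and 1.5, limit read from the data, passing the limit was not always enough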;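 note: 0% = enzyme with substrate and 100% = substrate without enzyme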
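Schedule: reaction 90 min, room temperature / Assay system: HEK293T-derived human Csn5 enzyme / Input: Csn5 at 0.24 nM final / Measure: inhibition of Csn5 cleavage, % / Control set: substrate-only high control, full reaction low control / Technique: fluorescence polarization of the substrate / Buffer or medium: Tris/NaCl/DTT buffer, pH 7.5 / Reagent: SCFSkp2-Nedd8OG substrate at 10 nM final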
Rin1-Abl PPI inh = inhibitors of human Rin1-Abl protein interaction. 360,000 compounds, 0.4% hits. AID 588664. P00519+Q13671. TR-FRET Rin1/Abl binding, biochemical. inhibition, % at 7.35 µM; in the data active = inhibition above about 5%, passing the limit was not always enough
HNF4A DNA FP = change in binding of human HNF4 alpha to DNA; P41235; HNF4a-FITC DNA binding, fluorescence polarization, 1 h; activity change, % at 10 µM; 360,000 compounds, 0.3% hits; AID 1224865; in the data active = activity change above about 30%, passing the limit was not always enough
Neddylation inh = cullin neddylation inhibition. P61081+Q13564. TR-FRET cullin neddylation, biochemical. inhibition, % at 25 µM. 360,000 compounds, 0.58% hits; in the data active = inhibition above about 36%
TPT1 inh = C. albicans TPT1 enzyme inhibition | inhibition, % at 5 µM | recombinant caTPT1, FP RNA substrate dephosphorylation | 300,000 compounds, 0.81% hits;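 active = inhibition above the mean of all tested compounds plus 3 SD, set per screening campaign, cut at about 24% in these data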;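 note: plate controls were DMSO alone for no effect and ferristatin control at 100 nM for full effect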
Rpn11 block = blocks the human proteasome subunit Rpn11. 360,000 compounds, 0.59% hits. inhibition, % at 20 µM. human 26S proteasome, Ub4-pepOG fluorescence polarization; 20S core pre-blocked with epoxomicin. O00487;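 active = inhibition at 20 µM, scaled to each plate's controls, above about 33%, limit read from the data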
Target sequence (O00487 whole entry, looked up): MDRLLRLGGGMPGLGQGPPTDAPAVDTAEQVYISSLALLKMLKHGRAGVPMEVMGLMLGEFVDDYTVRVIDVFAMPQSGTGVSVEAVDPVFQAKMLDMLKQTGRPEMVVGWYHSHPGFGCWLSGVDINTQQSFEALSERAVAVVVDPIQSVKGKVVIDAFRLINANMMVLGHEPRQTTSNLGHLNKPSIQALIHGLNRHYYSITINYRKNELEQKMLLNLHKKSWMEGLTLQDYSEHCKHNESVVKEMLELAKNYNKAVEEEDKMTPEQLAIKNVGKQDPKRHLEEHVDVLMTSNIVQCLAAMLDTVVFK
Neddyl inh conf = cullin neddylation inhibition, confirmation; TR-FRET cullin neddylation biochemical assay; AID 652217; calls only at 25 µM; 1,800 compounds, 13% hits; shares compounds with Neddylation inh; in the data active = inhibition above about 40%;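 note: neddylation substrate is the cullin 1 ring ligase complex with SKP2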
Active calls of the source: *; i = inactive; / = no result given; + = active, no number.

SMILES	CSN inh	Rin1-Abl PPI inh	HNF4A DNA FP	Neddylation inh	TPT1 inh	Rpn11 block	others
CCN(CC)C(=O)Cn1c(=O)n(C)c2ccccc21	-3	3	0	-2	-5	1
COc1ccc(-c2n[nH]c(=S)n2-c2ccc(C)cc2C)cc1	1	0	36*	0	-2	-7
CCCCCCc1c(C)c2ccc(OCC(=O)N3CCC[C@H]3C(=O)O)c(C)c2oc1=O	5	-3	-1	49*	-4	-1
O=C(O)c1ccccc1-c1ccc(/C=C/c2cc(C(F)(F)F)[nH]c(=O)n2)o1	-13	-3	47	32	/	/
CCOC(=O)CCNC(=O)N1CCCC(C(=O)c2cc(C)c(OC)c(C)c2)C1 (stereo not drawn)	-6	-4	1	3	-2	-3
O=C(NCc1cccnc1)c1ccccc1NS(=O)(=O)c1ccc(Br)cc1	-4	1	-3	14	/	-6
COC(=O)[C@]1(C)N[C@H](c2ccc(-c3ccc(F)cc3)cc2)[C@@H]2C(=O)N(C)C(=O)[C@@H]21	-2	4	1	-13	0	0
COCCNC(=O)CCc1nnc2ccc(N3CCC(C)CC3)nn12	2	-1	10	1	1	-2
Cn1cccc1Cc1nnc(SCC(=O)Nc2ccc(Cl)cc2)n1-c1ccc(F)cc1	-4	6	1	8	1	0
Cc1ccccc1-c1cc2c(c3c1ccn3C)C1CCC2O1 (stereo not drawn)	1	-1	-4	24	/	-3
CCC(=O)NNC(=O)c1cc(COc2cc(Cl)cc(Cl)c2)on1	-1	3	3	9	-3	0
Nc1nc(Br)c2c(F)cccc2c1-c1ccc(F)cc1	9	-2	2	40*	0	2	Neddyl inh conf=i
C[C@@H](NC(=O)[C@@H]1Cc2ccccc2CN1)C(=O)NCC1CCCO1 (stereo partly drawn)	2	1	-3	8	1	-3
Cc1nccc(-c2cccc(NC(=O)c3ccccc3Cl)c2)n1	3	-1	2	-2	-2	0
NC(=O)C1CCN(C(=O)c2ccc3nc(-c4ccccc4)c(-c4ccccc4)nc3c2)CC1	-1	-1	-2	56*	0	1
CCC(=O)Nc1ccc(C(=O)CSc2nnc(-c3ccc(NS(=O)(=O)CC)cc3)o2)cc1OC	-3	-1	3	44*	-1	-4	Neddyl inh conf=i
COC(=O)c1ccccc1NC(=O)NCC1CCCO1 (stereo not drawn)	-1	-2	6	44*	-1	-4	Neddyl inh conf=i
Cc1nnc(-n2ncc(C#N)c2N)c2nn(-c3cccc(Cl)c3)c(C)c12	6	-2	12	-10	8	19
CCCCn1c(SCC(=O)NC2CC2)nnc1-c1ccncc1	1	2	-3	0	-2	3
COc1cccc(CNC(=O)COC(=O)CCc2cc(OC)c(OC)c(OC)c2)c1	-4	-1	-4	13	/	-10
COCc1cc(C)nc2sc(C(=O)N3CCN(c4ccccc4)CC3)c(N)c12	-1	2	-2	41*	-3	3	Neddyl inh conf=i
O=C(Nc1cc(Cl)ccc1-n1cncn1)c1ccc([N+](=O)[O-])s1	7	-1	8	-26	3	4
COC(=O)c1ccc(-c2ccc(/C=N/NC(=O)Cc3nnc(N)s3)o2)cc1	5	-7	3	51*	0	14	Neddyl inh conf=i
O=C1OCCC1Sc1nnnn1-c1ccc(Cl)cc1 (stereo not drawn)	-5	-3	2	7	0	-3
CCOc1ccc(/C(C)=N\NC(=O)Cc2ccccc2)cc1	3	1	0	-6	0	4
Cc1ccn2c(=O)c(C(=O)NC3CCCCC3C)c(O)nc2c1 (stereo not drawn)	-1	0	-3	44*	2	0	Neddyl inh conf=i
CCOC(=O)CC1CCCCN1C(=O)c1cc(COc2cccc3cnccc23)on1 (stereo not drawn)	-1	-1	3	56*	-3	2
O=C(O)c1cc(N=Cc2c(O)c3ccccc3oc2=O)ccc1O	-7	3	3	43*	/	3

High-throughput results: PubChem, several laboratories
